Assay [1] relates to HT-29. In words: Induction of NQO1 expression in human HT-29 cells at 1.5 uM after 6 hrs by Western blotting method. The class given is functional. The procedure, abridged: (§1)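 Whole-cell lysates from treated HT29 cells in pH 7.5 Hepes/KOH buffer with EDTA, KCl, Igepal, DTT and protease inhibitors. 50 µg protein run on 10-15% SDS-PAGE and transferred to nitrocellulose. Probed overnight at 4°C with anti-HO-1 (1:1 000), anti-NQO1 (1:1 000) or anti-GCL (1:500), then HRP secondary for 45 min and chemiluminescence. Bands normalized to GAPDH (1:10 000), with the DMSO ratio set to 1.00. Representative of three experiments.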

For assay [2], the system named is HT-29. In words: Induction of GCL expression in human HT-29 cells at 1.5 uM after 4 hrs by Western blotting method. The class given is functional. The procedure, abridged:
(§2)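 HT29 whole-cell lysates in Hepes/KOH pH 7.5 with EDTA, KCl, NP40, DTT, protease inhibitors; 50 µg protein on 10–15% SDS-PAGE, nitrocellulose, overnight 4°C primary antibody (GCL 1:500, HO-1 1:1000), HRP secondary, chemiluminescence. Bands normalized to GAPDH (1:10 000), DMSO ratio set at 1.00; representative of three independent experiments.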
(In general: In western blotting, separated proteins are transferred to a membrane and probed.)

For assay [3], the system named is HT-29. In words: Induction of GCL expression in human HT-29 cells at 1.5 uM after 6 hrs by Western blotting method. Type of assay: functional. The procedure, abridged: as §2
The subject of assay [4] is HT-29. Put plainly: Induction of NQO1 expression in human HT-29 cells at 1.5 uM after 2 hrs by Western blotting method. Type of assay: functional. The procedure, abridged: as §1
Assay [5] concerns HT-29. In words: Induction of HO1 expression in human HT-29 cells at 1.5 uM after 4 hrs by Western blotting method. The class given is functional. The gist of the method:
as §2

In assay [6] the test system is HT-29. In words: Induction of HO1 expression in human HT-29 cells at 1.5 uM after 6 hrs by Western blotting method. Type of assay: functional. The gist of the method:
as §2

Assay [7] has as its system HT-29. In words: Induction of GCL expression in human HT-29 cells at 1.5 uM after 2 hrs by Western blotting method. The class given is functional. The procedure, abridged: as §2
Assay [8] deals with HT-29. Put plainly: Induction of NQO1 expression in human HT-29 cells at 1.5 uM after 24 hrs by Western blotting method. Type of assay: functional. The gist of the method: as §1
Assay [9] deals with HT-29. In words: Induction of NQO1 expression in human HT-29 cells at 1.5 uM after 4 hrs by Western blotting method. Type of assay: functional. The procedure, abridged:
as §1

The test system of assay [10] is HT-29. Put plainly: Induction of ROS generation in human HT-29 cells at 2.5 uM after 2 to 6 hrs by DCF-DA staining based fluorescence assay. The class given is functional, cell-based. The procedure, abridged:
(§3)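 HT29 cells treated two days after seeding, then loaded with 50 µM DCF-DA for 15 min at 37°C. Cells trypsinized, washed and resuspended in PBS, and 30 000 cells/sample read by flow cytometry (FL-1). Expressed as % of DMSO-treated cells; […] for 1 h served as positive control. Triplicates from three independent experiments.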

The subject of assay [11] is HT-29. Put plainly: Induction of HO1 expression in human HT-29 cells at 3.8 uM after 6 hrs by Western blotting method. Type of assay: functional. The procedure, abridged: as §2
Assay [12] concerns HT-29. In words: Induction of GCL expression in human HT-29 cells at 3.8 uM after 4 hrs by Western blotting method. Type of assay: functional. The gist of the method: as §2
Assay [13] deals with HT-29. In words: Induction of NQO1 expression in human HT-29 cells at 3.8 uM after 6 hrs by Western blotting method. The class given is functional. The procedure, abridged: as §1
In assay [14] the test system is HT-29. In words: Induction of HO1 expression in human HT-29 cells at 3.8 uM after 2 hrs by Western blotting method. Type of assay: functional. The gist of the method:
as §2

The subject of assay [15] is HT-29. Put plainly: Induction of HO1 expression in human HT-29 cells at 3.8 uM after 24 hrs by Western blotting method. The class given is functional. The gist of the method: as §2
The test system of assay [16] is HT-29. Put plainly: Induction of NQO1 expression in human HT-29 cells at 3.8 uM after 24 hrs by Western blotting method. The class given is functional. The procedure, abridged: as §1
Assay [17] concerns HT-29. Put plainly: Induction of HO1 expression in human HT-29 cells at 3.8 uM after 4 hrs by Western blotting method. The class given is functional. The gist of the method:
as §2

Assay [18] relates to HT-29. In words: Induction of NQO1 expression in human HT-29 cells at 3.8 uM after 2 hrs by Western blotting method. The class given is functional. The gist of the method: as §1
Assay [19] relates to HT-29. In words: Induction of GCL expression in human HT-29 cells at 3.8 uM after 2 hrs by Western blotting method. The class given is functional. The procedure, abridged:
as §2

Assay [20] deals with HT-29. In words: Induction of GCL expression in human HT-29 cells at 3.8 uM after 24 hrs by Western blotting method. The class given is functional. The procedure, abridged: as §2
Assay [21] concerns HT-29. In words: Induction of NQO1 expression in human HT-29 cells at 3.8 uM after 4 hrs by Western blotting method. Type of assay: functional. The procedure, abridged: as §1
Assay [22] has as its system HT-29. In words: Induction of NQO1 expression in human HT-29 cells at 10 uM after 6 hrs by Western blotting method. Type of assay: functional. The procedure, abridged: as §1
The subject of assay [23] is HT-29. In words: Induction of GCL expression in human HT-29 cells at 10 uM after 2 hrs by Western blotting method. Type of assay: functional. The procedure, abridged:
as §2

Assay [24] has as its system HT-29. In words: Induction of GCL expression in human HT-29 cells at 10 uM after 4 hrs by Western blotting method. Type of assay: functional. The procedure, abridged: as §2
In assay [25] the test system is HT-29. In words: Induction of GCL expression in human HT-29 cells at 10 uM after 24 hrs by Western blotting method. Type of assay: functional. The procedure, abridged:
as §2

In assay [26] the test system is HT-29. In words: Induction of GCL expression in human HT-29 cells at 10 uM after 6 hrs by Western blotting method. The class given is functional. The gist of the method: as §2
Assay [27] relates to HT-29. Put plainly: Induction of NQO1 expression in human HT-29 cells at 10 uM after 24 hrs by Western blotting method. Type of assay: functional. The gist of the method:
as §1

Assay [28] concerns HT-29. In words: Induction of HO1 expression in human HT-29 cells at 10 uM after 6 hrs by Western blotting method. Type of assay: functional. The procedure, abridged: as §2
The test system of assay [29] is HT-29. Put plainly: Induction of HO1 expression in human HT-29 cells at 10 uM after 24 hrs by Western blotting method. Type of assay: functional. The gist of the method:
as §2

For assay [30], the system named is HT-29. Put plainly: Induction of HO1 expression in human HT-29 cells at 10 uM after 2 hrs by Western blotting method. The class given is functional. The procedure, abridged:
as §2

Assay [31] has as its system HT-29. Put plainly: Inhibition of cell growth in human HT-29 cells assessed as mitotic index ratio in presence of 1 mM ascorbic acid (reference value: 1.08 +/- 0.04). The class given is functional.
The subject of assay [32] is HT-29. In words: Induction of ROS generation in human HT-29 cells at 2.5 uM after 3 hrs by DCF-DA staining based fluorescence assay. The class given is functional, cell-based. The procedure, abridged: as §3
The test system of assay [33] is HT-29. In words: Induction of HO1 expression in human HT-29 cells at 6.4 uM after 4 hrs by Western blotting method. The class given is functional. The procedure, abridged:
as §2

The subject of assay [34] is HT-29. In words: Induction of HO1 expression in human HT-29 cells at 6.4 uM after 2 hrs by Western blotting method. The class given is functional. The gist of the method: as §2
In assay [35] the test system is HT-29. In words: Induction of GCL expression in human HT-29 cells at 6.4 uM after 24 hrs by Western blotting method. Type of assay: functional. The procedure, abridged:
as §2

Assay [36] deals with HT-29. Put plainly: Induction of NQO1 expression in human HT-29 cells at 6.4 uM after 24 hrs by Western blotting method. The class given is functional. The procedure, abridged: as §1
Assay [37] has as its system HT-29. Put plainly: Induction of HO1 expression in human HT-29 cells at 6.4 uM after 24 hrs by Western blotting method. The class given is functional. The procedure, abridged: as §2
Assay [38] has as its system HT-29. Put plainly: Induction of NQO1 expression in human HT-29 cells at 6.4 uM after 4 hrs by Western blotting method. The class given is functional. The gist of the method: as §1
For assay [39], the system named is HT-29. Put plainly: Induction of NQO1 expression in human HT-29 cells at 6.4 uM after 2 hrs by Western blotting method. The class given is functional. The gist of the method: as §1
Assay [40] concerns HT-29. In words: Induction of GCL expression in human HT-29 cells at 6.4 uM after 2 hrs by Western blotting method. Type of assay: functional. The gist of the method:
as §2

For assay [41], the system named is HT-29. In words: Induction of GCL expression in human HT-29 cells at 6.4 uM after 6 hrs by Western blotting method. Type of assay: functional. The procedure, abridged:
as §2

Molecules are shown by their SMILES. The source made the active and inactive calls. The calls are words filed in the database; no cut-off is given here.

On to `CN(C)c1ccc(/C=C2\S/C(=N\c3csc(-c4ccc(Cl)cc4)c3)NC2=O)cc1`, for which the “fold change (FC)” value in the assay on HT-29 [1] worked out at 1.26; with HT-29 [2], 0.96; in the assay on HT-29 [3], 0.99; with HT-29 [4], 1.15; in the assay on HT-29 [5], 1; in the assay on HT-29 [6], 1. Further, the “fold change (FC)” value in the assay on HT-29 [7] came out at 0.9; in the assay on HT-29 [8], 1.07; in the assay with HT-29 [9], 1.06.

In the case of `COc1ccc(/C=C2\S/C(=N\c3nc(-c4ccc(Cl)cc4)cs3)NC2=O)cc1`, in the assay on HT-29 [10], the result was inactive.

For `COc1ccc(/C=C2\S/C(=N\c3csc(-c4ccc(Cl)cc4)c3)NC2=O)cc1`, the “fold change (FC)” value in the assay on HT-29 [11] is on record as 1; with HT-29 [12], 1.49; in the assay on HT-29 [13], 0.9; in the assay with HT-29 [14] it was 1; in the assay on HT-29 [15], 1; in the assay with HT-29 [16], 0.88. Further, the “fold change (FC)” value in the assay on HT-29 [17] worked out at 1; in the assay on HT-29 [18], 1.16; in the assay with HT-29 [19], 1.22; in the assay on HT-29 [20], 1.55; with HT-29 [21] it was 0.87.

In the case of `COc1ccc(/C=C2\S/C(=N\c3csc(-c4ccc(Cl)cc4)c3)NC2=O)cc1OC`, the “fold change (FC)” value with HT-29 [22] is 1.23; in the assay on HT-29 [23] it was 0.96; in the assay with HT-29 [24], 1.16; with HT-29 [25], 1.11; in the assay with HT-29 [26], 1.16; in the assay on HT-29 [27] it was 0.9. Further, the “fold change (FC)” value in the assay on HT-29 [28], in the assay on HT-29 [29] and with HT-29 [30] was 1 each time.

Turning to `CN(C)c1ccc(/C=C2\S/C(=N\c3nc(-c4ccc(Cl)cc4)cs3)NC2=O)cc1`, the Ratio in the assay with HT-29 [31] came to 0.09. In addition, in the assay with HT-29 [32], the result was Active.

Regarding `Cc1ccc(/C=C2\S/C(=N\c3csc(-c4ccc(Cl)cc4)c3)NC2=O)cc1`, the “fold change (FC)” value is given as 1 with HT-29 [33]; 1 in the assay with HT-29 [34]; 0.97 in the assay on HT-29 [35]; 1.6 in the assay with HT-29 [36]; 1 in the assay with HT-29 [37]; 2.59 in the assay on HT-29 [38]. For the same compound, the “fold change (FC)” value was 2.23 in the assay with HT-29 [39], 1.93 in the assay with HT-29 [40] and 2.25 with HT-29 [41].

For the origin of these results see ChEMBL document CHEMBL3414496, “Synthesis and biological evaluation of novel 2-heteroarylimino-1,3-thiazolidin-4-ones as potential anti-tumor agents” (Eur J Med Chem, 2015).
